Laboratory results reported in ChEMBL document CHEMBL3108685, “Exploring the chemical space of G-quadruplex binders: discovery of a novel chemotype targeting the human telomeric sequence” (J Med Chem, 2013).
The source made the active and inactive calls. The rule behind the calls is not given here.

Assays:
BJ [1] = experiment: Induction of DNA damage response in human BJ cells expressing human TERT assessed as phosphorylation of gamma H2AX at 1 uM after 24 hrs by DAPI staining-based immunofluorescence analysis; format: cell-based
Summary of the method: (§1)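 BJ-HELT and BJ-hTERT fibroblasts grown in D-MEM with 10% FCS and 2 mM glutamine, exposed to 1 μM for 24 h. Cells fixed in 2% formaldehyde, permeabilized with 0.25% Triton X-100, stained with anti-γH2AX plus FITC secondary, and counterstained with DAPI. 200 cells scored on triplicate slides. Mean ± SD of at least three experiments.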

BJ [2] = experiment: Induction of DNA damage response in human BJ cells expressing SV40 early region protein HELT assessed as phosphorylation of gamma H2AX at 1 uM after 24 hrs by DAPI staining-based immunofluorescence analysis relative to control; format: functional; summary of the method: as §1
Homo sapiens [3] = species on record: Homo sapiens; experiment: Displacement of thiazole orange from human Tel24 G-quadruplex DNA up to 28 uM by fluorescent intercalator displacement assay
Summary of the method: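 Tel24 unlabelled (0.6 μM) preloaded with thiazole orange (1.2 μM) in 10 mM Tris, 50 mM KCl, pH 7.4. Ligand added in increasing amounts and fluorescence emission followed. Displacement % = 100 − (F/F0 × 100), with F0 the signal before ligand, plotted against concentration. At least three repeats, each in triplicate.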

Homo sapiens [4] = species on record: Homo sapiens; experiment: Binding affinity to human TBA G-quadruplex DNA assessed as change in melting temperature at 10 uM by FRET assay
Summary of the method: (§2)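 FRET melting: target oligos labelled 5′-DABCYL / 3′-fluorescein, 0.25 μM, with ligand in 50 mM potassium buffer (10 mM LiOH, 50 mM KCl, pH 7.4). Samples denatured at 95 °C for 5 min, cooled slowly overnight, then ramped to 90 °C and back to 30 °C at 0.2 °C/min. Excitation 488 nm, emission 520 nm. Tm taken from first derivative; at least three repeats, errors ±0.2 °C.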

Homo sapiens [5] = species on record: Homo sapiens; experiment: Binding affinity to human kit2 G-quadruplex DNA assessed as change in melting temperature at 10 uM by FRET assay; summary of the method: as §2
Homo sapiens [6] = species on record: Homo sapiens; experiment: Binding affinity to human kit1 G-quadruplex DNA assessed as change in melting temperature at 10 uM by FRET assay; summary of the method: as §2
Homo sapiens [7] = species on record: Homo sapiens; experiment: Binding affinity to human c-myc G-quadruplex DNA assessed as change in melting temperature at 10 uM by FRET assay; summary of the method: as §2
Homo sapiens [8] = species on record: Homo sapiens; experiment: Binding affinity to human Tel24 G-quadruplex DNA assessed as change in melting temperature up to 20 uM by FRET assay; summary of the method: as §2
Homo sapiens [9] = species on record: Homo sapiens; experiment: Binding affinity to human Tel24 G-quadruplex DNA at 2:1 ligand/DNA ratio by NMR analysis
HT-29 [10] = experiment: Induction of apoptosis in human HT-29 cells assessed as late apoptotic cells at 2 uM measured on day 5 by Annexin V/propidium iodide staining-based flow cytometric analysis (reference value: 10%); format: functional
HT-29 [11] = experiment: Induction of apoptosis in human HT-29 cells assessed as early apoptotic cells at 2 uM measured on day 5 by Annexin V/propidium iodide staining-based flow cytometric analysis (reference value: 4%); format: functional
BJ [12] = experiment: Cytotoxicity against human BJ cells expressing human TERT assessed as cell viability up to 3 uM after 4 days by MTT assay; format: cell-based; conditions: 96 h
Summary of the method: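 BJ-hTERT cells seeded at 3 × 10^3 per well and treated 24 h later with 0, 1, 2 or 3 μM for 4 days. MTT (5 mg/mL stock in PBS) added, followed by 4 h at 37 °C. Formazan dissolved in isopropanol and OD read at 540 nm. Mean ± SD of three experiments.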

HT-29 [13] = experiment: Cytotoxicity against human HT-29 cells assessed as inhibition of cell survival after 4 days by clonogenic assay; format: functional, cell-based
Summary of the method: (§3)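 Cells seeded at 5 × 10^2 per 60 mm dish and treated 24 h later across a dose series for 4 days, then colony formation scored. Surviving fraction = treated/control absolute survival. IC50 from dose–response. Mean ± SD of three independent experiments.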

U2OS = experiment: Cytotoxicity against human U2OS cells assessed as inhibition of cell survival after 4 days by clonogenic assay; format: functional, cell-based; summary of the method: as §3
HeLa = experiment: Cytotoxicity against human HeLa cells assessed as inhibition of cell survival after 4 days by clonogenic assay; format: functional, cell-based; summary of the method: as §3
BJ [14] = experiment: Induction of telomere dysfunction induced foci in human BJ cells expressing SV40 early protein HELT assessed as increase in gamma H2AX/TRF1 co-localization at 1 uM by deconvolution microscopy relative to control; format: functional
Summary of the method: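 BJ-HELT fibroblasts given 1 μM, then double immunofluorescence for γH2AX and TRF1 with DAPI, imaged by deconvolution microscopy. In a single plane, 30 γH2AX-positive cells scored; cells with at least four γH2AX/TRF1 colocalizations counted as TIF-positive. Mean TIFs per nucleus also scored. Mean ± SD, three experiments.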

Homo sapiens [15] = species on record: Homo sapiens; experiment: Binding affinity to human Tel24 G-quadruplex DNA assessed as change in DNA topology by CD spectroscopic analysis
Summary of the method: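 CD spectra recorded at 25 °C, 220–320 nm, on annealed Tel24 (40 μM) with or without an excess of ligand. Buffer 10 mM Tris-HCl, 50 mM KCl, pH 7.4; 1 mm path length. Average of three scans, buffer baseline subtracted. Time constant 4 s, bandwidth 2 nm, scan rate 20 nm min−1.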

Homo sapiens [16] = species on record: Homo sapiens; experiment: Binding affinity to human Tel24 G-quadruplex DNA assessed as change in melting temperature at 10 uM by FRET assay; summary of the method: as §2
HT-29 [17] = experiment: Cell cycle arrest in human HT-29 cells assessed as accumulation at subG1 phase at 2 uM by […]propidium iodide staining-based flow cytometric analysis; format: functional; conditions: TDE = time-dependent effect
Summary of the method: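 HT29 cells cultured with or without 2 μM and sampled on days 4, 5 and 6. Cells fixed in 70% ethanol, stained 30 min at room temperature in the dark with PI (50 μg/mL) plus RNase A, and analysed by flow cytometry (20000 events). Sub-G1 fraction taken as the apoptotic measure.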

## Clc1ccc2[nH]c(-c3ccc(OCCCN4CCN(c5ccccc5)CC4)cc3)nc2c1
BJ [1]
  Activity: Non-toxic
BJ [2]
  Activity: Active
Homo sapiens [3]
  Activity: inactive
Homo sapiens [4]
  Activity: inactive
Homo sapiens [5]
  Activity: inactive
Homo sapiens [6]
  Activity: inactive
Homo sapiens [7]
  Activity: inactive
Homo sapiens [8]
  Activity: inactive

## Cn1c(=O)c2cc(C(=O)NCCN3CCC(Cc4ccccc4)CC3)sc2c2ccccc21
Homo sapiens [9]
  Activity: Active
HT-29 [10]
  Activity: 30%
HT-29 [11]
  Activity: 37%
BJ [12]
  Activity: Non-toxic
HT-29 [13]
  Activity: Dose-dependent effect
HT-29 [13]; HT-29, 96 h
  IC50: 1 µM
U2OS
  Activity: Dose-dependent effect
U2OS; 96 h
  IC50: 1 µM
HeLa
  Activity: Dose-dependent effect
HeLa; 96 h
  IC50: 1 µM
BJ [14]
  Activity: <=50%
BJ [1]
  Activity: Non-toxic
BJ [2]
  Activity: 60%
Homo sapiens [15]
  Activity: Active
Homo sapiens [3]
  Activity: Active
Homo sapiens [16]
  Activity: Active
HT-29 [17]
  Activity: tde
Homo sapiens [8]
  ΔTm: 11 °C

## Cc1cc(NC(=O)c2cc(-c3ccccc3O)no2)nn1CC(=O)N1CCOCC1
Homo sapiens [4]
  Activity: inactive
Homo sapiens [5]
  Activity: inactive
Homo sapiens [6]
  Activity: inactive
Homo sapiens [7]
  Activity: inactive

## COc1ccc(NC(=O)c2ccc(CN3CCC(Cc4ccccc4)CC3)cc2)cc1OC
BJ [1]
  Activity: Non-toxic
BJ [2]
  Activity: Active
Homo sapiens [3]
  Activity: inactive
Homo sapiens [4]
  Activity: inactive
Homo sapiens [5]
  Activity: inactive
Homo sapiens [6]
  Activity: inactive
Homo sapiens [7]
  Activity: inactive
Homo sapiens [8]
  Activity: inactive
